Results from ChEMBL document CHEMBL1759915, “Synthesis and anticancer effects of some novel pyrazolo[3,4-d]pyrimidine derivatives by generating reactive oxygen species in human breast adenocarcinoma cells” (Eur J Med Chem, 2011).
≈ marks a conversion by molar mass, not a printed value.

Experiments:
[1] = test system: MCF7; assay: Effect on CAT level in human MCF7 cells assessed per mg protein at 5 ug/ml after 24 hrs (reference value: 7.90+/- 0.67 U/mg of protein); type: functional
[2] = test system: MCF7; assay: Decrease in glutathione level in human MCF7 cells; type: functional, cell-based
[3] = test system: MCF7; assay: Effect on glutathione level in human MCF7 cells assessed per mg protein at 10 ug/ml by Ellman method after 24 hrs (reference value: 39.82 +/- 4.20 nmol/mg of protein); type: functional
[4] = test system: MCF7; assay: Effect on RNA level in human MCF7 cells assessed per 10 '6 cells at 2 ug/ml after 24 hrs (reference value: 11.50 +/- 0.70 ug/10^6 cells); type: functional
Summary of the method: (§1)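 After 24 h exposure of MCF-7 cells to compound at 2, 5, 10 or 20 µg/ml at 37 °C, nucleic acids were precipitated from cell homogenates. DNA was extracted and assayed by the Zhou et al. method, and RNA by a kit-derived procedure. Results given per 10⁶ cells as means ± S.E. of four experiments versus untreated control.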

[5] = test system: MCF7; assay: Effect on hydrogen peroxide level in human MCF7 cells assessed per mg protein at 2 ug/ml by Wolf's method after 24 hrs (reference value: 12.50 +/- 1.54 nmol/mg of protein); type: functional
[6] = test system: MCF7; assay: Effect on DNA level in human MCF7 cells assessed per 10 '6 cells at 5 ug/ml after 24 hrs (reference value: 6.80 +/- 0.70 ug/10^6 cells); type: functional; summary of the method: as §1
[7] = test system: MCF7; assay: Effect on hydrogen peroxide level in human MCF7 cells assessed per mg protein at 10 ug/ml by Wolf's method after 24 hrs (reference value: 12.50 +/- 1.54 nmol/mg of protein); type: functional
[8] = test system: MCF7; assay: Effect on CAT level in human MCF7 cells assessed per mg protein at 10 ug/ml after 24 hrs (reference value: 7.90+/- 0.67 U/mg of protein); type: functional
[9] = test system: MCF7; assay: Effect on SOD level in human MCF7 cells assessed per mg protein at 20 ug/ml after 24 hrs (reference value: 27.61+/- 3.72 U/mg of protein); type: functional
[10] = test system: MCF7; assay: Increase in hydrogen peroxide level in human MCF7 cells; type: functional, cell-based
[11] = test system: MCF7; assay: Effect on RNA level in human MCF7 cells assessed per 10 '6 cells at 10 ug/ml after 24 hrs (reference value: 11.50 +/- 0.70 ug/10^6 cells); type: functional; summary of the method: as §1
[12] = test system: MCF7; assay: Effect on SOD level in human MCF7 cells assessed per mg protein at 2 ug/ml after 24 hrs (reference value: 27.61+/- 3.72 U/mg of protein); type: functional
[13] = test system: MCF7; assay: Decrease in CAT level in human MCF7 cells; type: functional, cell-based
[14] = test system: MCF7; assay: Effect on glutathione level in human MCF7 cells assessed per mg protein at 5 ug/ml by Ellman method after 24 hrs (reference value: 39.82 +/- 4.20 nmol/mg of protein); type: functional
[15] = test system: MCF7; assay: Effect on hydrogen peroxide level in human MCF7 cells assessed per mg protein at 20 ug/ml by Wolf's method after 24 hrs (reference value: 12.50 +/- 1.54 nmol/mg of protein); type: functional
[16] = test system: MCF7; assay: Effect on RNA level in human MCF7 cells assessed per 10 '6 cells at 5 ug/ml after 24 hrs (reference value: 11.50 +/- 0.70 ug/10^6 cells); type: functional; summary of the method: as §1
[17] = test system: MCF7; assay: Effect on glutathione level in human MCF7 cells assessed per mg protein at 2 ug/ml by Ellman method after 24 hrs (reference value: 39.82 +/- 4.20 nmol/mg of protein); type: functional
[18] = test system: MCF7; assay: Effect on DNA level in human MCF7 cells assessed per 10 '6 cells at 10 ug/ml after 24 hrs (reference value: 6.80 +/- 0.70 ug/10^6 cells); type: functional; summary of the method: as §1
[19] = test system: MCF7; assay: Increase in SOD level in human MCF7 cells; type: functional, cell-based
[20] = test system: MCF7; assay: Decrease in glutathione peroxidase level in human MCF7 cells; type: functional, cell-based
[21] = test system: MCF7; assay: Effect on DNA level in human MCF7 cells assessed per 10 '6 cells at 2 ug/ml after 24 hrs (reference value: 6.80 +/- 0.70 ug/10^6 cells); type: functional; summary of the method: as §1
[22] = test system: MCF7; assay: Effect on glutathione peroxidase level in human MCF7 cells assessed per mg protein at 10 ug/ml after 24 hrs (reference value: 11.20 +/- 1.36 U/mg of protein); type: functional
[23] = test system: MCF7; assay: Effect on CAT level in human MCF7 cells assessed per mg protein at 20 ug/ml after 24 hrs (reference value: 7.90+/- 0.67 U/mg of protein); type: functional
[24] = test system: MCF7; assay: Effect on glutathione peroxidase level in human MCF7 cells assessed per mg protein at 5 ug/ml after 24 hrs (reference value: 11.20 +/- 1.36 U/mg of protein); type: functional
[25] = test system: MCF7; assay: Effect on DNA level in human MCF7 cells assessed per 10 '6 cells at 20 ug/ml after 24 hrs (reference value: 6.80 +/- 0.70 ug/10^6 cells); type: functional; summary of the method: as §1
[26] = test system: MCF7; assay: Effect on SOD level in human MCF7 cells assessed per mg protein at 10 ug/ml after 24 hrs (reference value: 27.61+/- 3.72 U/mg of protein); type: functional
[27] = test system: MCF7; assay: Effect on RNA level in human MCF7 cells assessed per 10 '6 cells at 20 ug/ml after 24 hrs (reference value: 11.50 +/- 0.70 ug/10^6 cells); type: functional; summary of the method: as §1
[28] = test system: MCF7; assay: Antiproliferative activity against human MCF7 cells after 24 hrs by MTT assay; type: functional, cell-based; details: for IC50: MCF7, 24 h
Summary of the method: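 MCF-7 cells (DMEM, 10% heat-inactivated FCS, penicillin/streptomycin, 37 °C, 5% CO2) plated at 0.65 × 10⁵ cells/well and given 24 h to attach. Exposed to compound or cisplatin at 2, 5, 10 or 20 µg/ml for 24 h at 37 °C. MTT added for 4 h, formazan dissolved in DMSO, absorbance read at 570 nm. Viability taken relative to untreated cells and IC50 derived.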

[29] = test system: MCF7; assay: Effect on glutathione peroxidase level in human MCF7 cells assessed per mg protein at 20 ug/ml after 24 hrs (reference value: 11.20 +/- 1.36 U/mg of protein); type: functional
[30] = test system: MCF7; assay: Effect on CAT level in human MCF7 cells assessed per mg protein at 2 ug/ml after 24 hrs (reference value: 7.90+/- 0.67 U/mg of protein); type: functional
[31] = test system: MCF7; assay: Decrease in RNA level in human MCF7 cells assessed per 10 '6 cells after 24 hrs relative to control; type: functional, cell-based; summary of the method: as §1
[32] = test system: MCF7; assay: Effect on glutathione level in human MCF7 cells assessed per mg protein at 20 ug/ml by Ellman method after 24 hrs (reference value: 39.82 +/- 4.20 nmol/mg of protein); type: functional
[33] = test system: MCF7; assay: Effect on hydrogen peroxide level in human MCF7 cells assessed per mg protein at 5 ug/ml by Wolf's method after 24 hrs (reference value: 12.50 +/- 1.54 nmol/mg of protein); type: functional
[34] = test system: MCF7; assay: Effect on glutathione peroxidase level in human MCF7 cells assessed per mg protein at 2 ug/ml after 24 hrs (reference value: 11.20 +/- 1.36 U/mg of protein); type: functional
[35] = test system: MCF7; assay: Effect on SOD level in human MCF7 cells assessed per mg protein at 5 ug/ml after 24 hrs (reference value: 27.61+/- 3.72 U/mg of protein); type: functional
[36] = test system: MCF7; assay: Decrease in DNA level in human MCF7 cells assessed per 10 '6 cells after 24 hrs relative to control; type: functional, cell-based; summary of the method: as §1

| SMILES | Activity [1] [U/mg protein] | Activity [2] | Activity [3] [nmol] | Activity [4] [µg/10^6 cells] | Activity [5] [nmol] | Activity [6] [µg/10^6 cells] | Activity [7] [nmol] | Activity [8] [U/mg protein] | Activity [9] [U/mg protein] | Activity [10] | Activity [11] [µg/10^6 cells] | Activity [12] [U/mg protein] | Activity [13] | Activity [14] [nmol] | Activity [15] [nmol] | Activity [16] [µg/10^6 cells] | Activity [17] [nmol] | Activity [18] [µg/10^6 cells] | Activity [19] | Activity [20] | also measured |
| --- | --- | --- | --- | --- | --- | --- | --- | --- | --- | --- | --- | --- | --- | --- | --- | --- | --- | --- | --- | --- | --- |
| CCSc1ncnc2c1cnn2-c1nc(C)nc2sc3c(c12)-c1ccccc1CC3 | 2.9 | Dose-dependent effect | 17 | 5.5 | 35 | 3.1 | 60.5 | 1.76 | 385 | Dose-dependent effect | 4 | 125 | Dose-dependent effect | 19.16 | 80 | 4.32 | 20.11 | 2.76 | Dose-dependent effect | Dose-dependent effect | Activity [21]: 3.8 µg/10^6 cells; Activity [22]: 3 U/mg protein; Activity [23]: 1.55 U/mg protein; Activity [24]: 4.25 U/mg protein; Activity [25]: 1.82 µg/10^6 cells; Activity [26]: 360 U/mg protein; Activity [27]: 3.61 µg/10^6 cells; Activity [28]: Dose-dependent effect; IC50 [28]: 3 µg/mL (≈ 6.97 µM); Activity [29]: 2.2 U/mg protein; Activity [30]: 3.6 U/mg protein; Activity [31]: Dose-dependent effect; Activity [32]: 14.8 nmol; Activity [33]: 55 nmol; Activity [34]: 5.6 U/mg protein; Activity [35]: 150 U/mg protein; Activity [36]: Dose-dependent effect |
| Cc1nc(-n2ncc3c(S[C@@H]4O[C@H](CO)[C@@H](O)[C@H]4O)ncnc32)c2c3c(sc2n1)CCc1ccccc1-3 | 6 | Dose-dependent effect | 33.11 | 9.5 | 21.23 | 5.16 | 35.85 | 5.7 | 161 | Dose-dependent effect | 7.7 | 70.4 | Dose-dependent effect | 40.12 | 40.33 | 8.9 | 43.35 | 4.86 | Dose-dependent effect | Dose-dependent effect | Activity [21]: 5.35 µg/10^6 cells; Activity [22]: 6 U/mg protein; Activity [23]: 5.35 U/mg protein; Activity [24]: 6.6 U/mg protein; Activity [25]: 4.45 µg/10^6 cells; Activity [26]: 110 U/mg protein; Activity [27]: 7.22 µg/10^6 cells; Activity [28]: Dose-dependent effect; IC50 [28]: 9.4 µg/mL (≈ 17.6 µM); Activity [29]: 5.4 U/mg protein; Activity [30]: 6.85 U/mg protein; Activity [31]: Dose-dependent effect; Activity [32]: 30 nmol; Activity [33]: 28.45 nmol; Activity [34]: 9 U/mg protein; Activity [35]: 80.2 U/mg protein; Activity [36]: Dose-dependent effect |
